{"data": "Published values pooled from the literature", "target": "Inhibitor of nuclear factor kappa-B kinase subunit beta (IKBKB, Homo sapiens, UniProt O14920)", "method": "competition with immobilised ligand", "Sequence (O14920 1-756, as in one of the studies)": "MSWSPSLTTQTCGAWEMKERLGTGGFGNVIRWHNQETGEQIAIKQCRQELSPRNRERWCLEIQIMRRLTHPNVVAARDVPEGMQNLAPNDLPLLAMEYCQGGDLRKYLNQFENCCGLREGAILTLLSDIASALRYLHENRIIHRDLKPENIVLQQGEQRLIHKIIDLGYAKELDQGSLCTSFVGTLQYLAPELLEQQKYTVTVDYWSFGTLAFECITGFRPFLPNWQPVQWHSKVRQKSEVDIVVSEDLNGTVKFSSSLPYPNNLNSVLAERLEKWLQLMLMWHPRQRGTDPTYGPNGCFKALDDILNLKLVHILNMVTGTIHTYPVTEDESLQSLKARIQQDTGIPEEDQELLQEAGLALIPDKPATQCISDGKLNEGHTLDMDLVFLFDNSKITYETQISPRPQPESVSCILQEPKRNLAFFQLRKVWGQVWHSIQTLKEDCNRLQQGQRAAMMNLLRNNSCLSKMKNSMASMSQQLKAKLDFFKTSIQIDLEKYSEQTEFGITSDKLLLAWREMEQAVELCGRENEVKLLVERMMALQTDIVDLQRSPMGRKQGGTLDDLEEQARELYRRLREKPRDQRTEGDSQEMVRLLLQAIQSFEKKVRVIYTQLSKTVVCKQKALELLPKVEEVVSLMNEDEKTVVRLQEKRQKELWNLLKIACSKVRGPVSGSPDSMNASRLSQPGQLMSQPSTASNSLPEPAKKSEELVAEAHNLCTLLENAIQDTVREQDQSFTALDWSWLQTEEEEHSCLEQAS", "note": "Lines come from different studies, so protocols differ."}
{"Compound": "CC1CCCN1c1nccc(-c2cnn3ncccc23)n1 (stereo not shown)", "effect on": "binding", "concentration": "1 µM", "remaining binding": "100%"}
{"Compound": "CC(C)(C)c1ccc(-c2nc(CBr)nn2-c2cccc(O)c2)cc1", "effect on": "cell-free assay", "concentration": "10 µM", "remaining binding": "70%"}
{"Compound": "Cc1cnn2ncc(-c3ccnc(N(C)C)n3)c2c1", "effect on": "binding", "concentration": "1 µM", "remaining binding": "53%"}
{"Compound": "CNC(=O)Nc1ccc2c(c1)CC[C@@]21OC(=O)N(CC(=O)N(Cc2ccc(F)cc2)[C@@H](C)C(F)(F)F)C1=O", "effect on": "cell-free assay", "concentration": "1 µM", "remaining binding": "83%"}
{"Compound": "C[C@H]1CCN(c2nccc(-c3cnn4ncccc34)n2)C1", "effect on": "binding", "concentration": "1 µM", "remaining binding": "64%"}
{"Compound": "O=C(NCC1CCOCC1)c1n[nH]cc1NC(=O)c1c(F)cccc1F", "effect on": "binding", "concentration": "1 µM", "remaining binding": "92%"}
{"Compound": "Cc1cnc(Nc2ccc(C(=O)N3CCC(N4CCCC4)CC3)cc2)nc1-c1cc2ccccc2s1", "effect on": "binding", "concentration": "1 µM", "remaining binding": "0%"}
{"Compound": "CCOC(=O)c1cc2cc(-c3cc(C(=O)NCc4ccc(C(=O)O)cc4)nn3C)ccc2[nH]1", "effect on": "cell-free assay", "concentration": "0.1 µM", "remaining binding": "100%"}
{"Compound": "CN(CCCC(F)(F)F)c1nccc(-c2cnn3ncccc23)n1", "effect on": "binding", "concentration": "1 µM", "remaining binding": "100%"}
{"Compound": "COc1ncc2cc3ccccc3nc2c1C#N", "effect on": "cell-free assay", "concentration": "5 µM", "remaining binding": "96%"}
{"Compound": "CNCc1ccccc1-c1csc([C@H](C)Nc2nc(C)nc3cc(OC)c(OC)cc23)c1", "effect on": "cell-free assay", "concentration": "1 µM", "remaining binding": "83%"}
{"Compound": "COc1cnc(Nc2cccc(S(N)(=O)=O)c2)nc1N1CCN(c2ccccc2)CC1", "effect on": "binding", "concentration": "1 µM", "remaining binding": "94%"}
{"Compound": "C[C@@H]1CN(c2ccc3ncc(-c4ccc5[nH]nc(C6CC6)c5c4)n3n2)C[C@H](C)O1", "effect on": "binding", "concentration": "0.5 µM", "remaining binding": "89%"}
{"Compound": "N[C@H]1CCN(c2nccc(-c3cnn4ncccc34)n2)C1", "effect on": "binding", "concentration": "1 µM", "remaining binding": "91%"}
{"Compound": "O=C(NCCCN1CCOCC1)c1ccc(Nc2ncc(Cl)c(-c3ccc(Cl)s3)n2)cc1", "effect on": "binding", "concentration": "1 µM", "remaining binding": "23%"}
{"Compound": "C[C@@]1(Cc2ccc(C#N)cc2)C(=O)N(c2cc(Cl)cc(Cl)c2)c2ncc(C(=O)NC3(c4nc(C5CCC5)no4)CC3)n21", "effect on": "cell-free assay", "concentration": "1 µM", "remaining binding": "100%"}
{"Compound": "c1cncc(-c2cccc(Nc3nccc(NC4CCCCC4)n3)c2)c1", "effect on": "binding", "concentration": "10 µM", "remaining binding": "89%"}
{"Compound": "CCCOc1ccc([C@H]2[C@H](C(=O)O)[C@@H](c3ccc4c(c3)OCO4)CN2CC(=O)Nc2c(CC)cccc2CC)cc1", "effect on": "cell-free assay", "concentration": "1 µM", "remaining binding": "77%"}
{"Compound": "O=C(NCCCN1CCOCC1)c1ccc(Nc2nccc(-c3cc4ccccc4s3)n2)cc1", "effect on": "binding", "concentration": "1 µM", "remaining binding": "5.1%"}
{"Compound": "CC(=O)N1CCC(c2ccc(C(=O)NC3=NCCN3)cc2C(F)(F)F)CC1", "effect on": "cell-free assay", "concentration": "1 µM", "remaining binding": "85%"}
{"Compound": "CN(C)c1nccc(-c2cnn3ncccc23)n1", "effect on": "binding", "concentration": "1 µM", "remaining binding": "84%"}
{"Compound": "CNC(=O)[C@@H]1CC[C@@H](n2c(-c3ccc4cnccc4c3)nc3ccc(C(=O)NCc4cccc(C(N)=O)c4)cc32)C1", "effect on": "binding", "concentration": "1 µM", "remaining binding": "100%"}
{"Compound": "CS(=O)(=O)c1cc(C2(NC(=O)c3cncc4c3cnn4-c3ccc(F)cc3)CC2)ccn1", "effect on": "cell-free assay", "concentration": "1 µM", "remaining binding": "100%"}
{"Compound": "c1cnn2ncc(-c3ccnc(N4CCC45COC5)n3)c2c1", "effect on": "binding", "concentration": "1 µM", "remaining binding": "40%"}
{"Compound": "N#Cc1ccccc1CSc1nnc2c(n1)[nH]c1ccccc12", "effect on": "binding", "concentration": "10 µM", "remaining binding": "100%"}
